Tests used:
[1] = target: T1, 5-hydroxytryptamine receptor 1A (Rattus norvegicus, UniProt P19327); assay: Displacement of [3H]-8-OH-DPAT from 5-HT1A receptor in rat hippocampus by liquid scintillation counting; type: tissue-based
T1 sequence (P19327 whole entry): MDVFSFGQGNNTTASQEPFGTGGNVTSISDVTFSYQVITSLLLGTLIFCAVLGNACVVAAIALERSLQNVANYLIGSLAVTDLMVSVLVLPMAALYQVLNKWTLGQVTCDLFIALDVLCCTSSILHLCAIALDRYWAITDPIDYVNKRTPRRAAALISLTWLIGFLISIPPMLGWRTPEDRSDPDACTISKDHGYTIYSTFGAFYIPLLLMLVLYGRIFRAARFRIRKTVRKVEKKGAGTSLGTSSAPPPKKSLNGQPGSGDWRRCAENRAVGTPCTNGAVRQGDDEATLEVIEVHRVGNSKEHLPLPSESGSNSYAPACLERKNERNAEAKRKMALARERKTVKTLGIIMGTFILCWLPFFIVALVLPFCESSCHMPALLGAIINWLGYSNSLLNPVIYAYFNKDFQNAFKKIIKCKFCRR
How it was run: (§1)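 Competition binding with 7–9 compound concentrations, each run in triplicate. 5-HT1A, 5-HT2A and α1 sites were native. 5-HT6 used [3H]-LSD and 5-HT7 used [3H]-5-CT, both on cloned human receptors stably expressed in HEK293 cells. After incubation, samples were vacuum-filtered through GF/B filters and washed with ice-cold buffer. Bound radioactivity was counted by liquid scintillation.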

[2] = target: 5-hydroxytryptamine receptor 2A (Rattus norvegicus, UniProt P14842); assay: Displacement of [3H]-ketanserin from 5-HT2A receptor in rat cortex by liquid scintillation counting; how it was run: as §1
[3] = target: T2, 5-hydroxytryptamine receptor 7 (Homo sapiens, UniProt P34969); assay: Displacement of [3H]-5-CT from human 5-HT7 receptor expressed in HEK293 cells after 1 hr by liquid scintillation counting; type: cell-based; how it was run: as §1
[4] = target: T2, 5-hydroxytryptamine receptor 7; assay: Antagonist activity at human 5-HT7 receptor expressed in CHO cells assessed as inhibition of serotonin-induced intracellular cAMP accumulation preincubated for 20 mins measured after 10 mins by radioimmunoassay; type: functional, cell-based
[5] = target: T3, Adrenergic receptor alpha-1 (Rattus norvegicus, UniProt P15823+P23944+P43140); assay: Displacement of [3H]-prazosin from alpha 1 receptor in rat cortex by liquid scintillation counting; how it was run: as §1
T3 sequence (P15823 whole entry): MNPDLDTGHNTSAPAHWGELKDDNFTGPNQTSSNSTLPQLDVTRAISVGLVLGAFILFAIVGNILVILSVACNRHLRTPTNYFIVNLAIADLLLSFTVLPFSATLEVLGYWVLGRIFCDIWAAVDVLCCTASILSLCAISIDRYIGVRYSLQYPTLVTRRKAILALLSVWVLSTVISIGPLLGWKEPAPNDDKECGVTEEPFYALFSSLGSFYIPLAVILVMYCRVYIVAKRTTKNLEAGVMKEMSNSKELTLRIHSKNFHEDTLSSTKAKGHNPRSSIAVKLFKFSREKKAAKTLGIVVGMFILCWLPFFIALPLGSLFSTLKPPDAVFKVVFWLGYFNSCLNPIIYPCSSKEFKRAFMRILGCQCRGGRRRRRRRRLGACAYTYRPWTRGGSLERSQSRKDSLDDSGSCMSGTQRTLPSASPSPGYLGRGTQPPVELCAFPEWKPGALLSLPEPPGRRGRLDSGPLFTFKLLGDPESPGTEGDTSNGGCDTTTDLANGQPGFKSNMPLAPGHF
T3 sequence (P23944 whole entry): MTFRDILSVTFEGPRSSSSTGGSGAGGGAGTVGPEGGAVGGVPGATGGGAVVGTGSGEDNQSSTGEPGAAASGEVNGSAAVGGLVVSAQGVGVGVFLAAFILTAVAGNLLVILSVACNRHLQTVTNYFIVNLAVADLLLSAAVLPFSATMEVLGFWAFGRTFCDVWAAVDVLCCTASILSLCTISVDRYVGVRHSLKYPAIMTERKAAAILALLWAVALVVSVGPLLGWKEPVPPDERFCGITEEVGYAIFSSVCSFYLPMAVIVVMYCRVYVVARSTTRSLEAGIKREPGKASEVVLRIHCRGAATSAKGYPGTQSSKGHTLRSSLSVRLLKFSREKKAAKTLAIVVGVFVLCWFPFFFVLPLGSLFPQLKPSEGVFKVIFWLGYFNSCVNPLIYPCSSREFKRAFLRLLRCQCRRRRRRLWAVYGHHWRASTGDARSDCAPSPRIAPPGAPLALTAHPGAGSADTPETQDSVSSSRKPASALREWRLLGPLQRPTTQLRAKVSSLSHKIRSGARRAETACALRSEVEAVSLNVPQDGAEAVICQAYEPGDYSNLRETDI
T3 sequence (P43140 whole entry): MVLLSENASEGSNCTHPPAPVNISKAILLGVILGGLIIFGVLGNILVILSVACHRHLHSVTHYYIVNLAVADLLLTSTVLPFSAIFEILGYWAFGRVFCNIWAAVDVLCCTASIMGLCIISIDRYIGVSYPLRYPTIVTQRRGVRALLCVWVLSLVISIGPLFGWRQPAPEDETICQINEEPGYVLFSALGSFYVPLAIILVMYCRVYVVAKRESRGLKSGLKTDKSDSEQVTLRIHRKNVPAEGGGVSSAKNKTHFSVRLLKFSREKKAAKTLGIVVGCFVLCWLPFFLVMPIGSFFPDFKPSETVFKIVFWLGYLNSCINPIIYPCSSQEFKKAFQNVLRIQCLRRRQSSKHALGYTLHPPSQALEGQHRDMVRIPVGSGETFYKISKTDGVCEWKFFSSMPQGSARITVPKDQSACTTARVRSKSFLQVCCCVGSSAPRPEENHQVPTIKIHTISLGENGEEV

[6] = target: 5-hydroxytryptamine receptor 6 (Homo sapiens, UniProt P50406); assay: Displacement of [3H]-LSD from human 5-HT6 receptor expressed in HEK293 cells after 1 hr by liquid scintillation counting; type: cell-based; how it was run: as §1
Mus musculus [7] = assay: Antidepressant like activity in Albino Swiss mouse assessed as reduction of immobility time at 5 mg/kg, ip administered 30 mins before test measured during final 4 mins of the 6 mins session by forced swimming test (reference value: 165 +/- 9.6 sec); type: functional; conditions: route intraperitoneal
Mus musculus [8] = assay: Antidepressant like activity in Albino Swiss mouse assessed as reduction of immobility time at 20 mg/kg, ip administered 30 mins before test measured during final 4 mins of the 6 mins session by forced swimming test (reference value: 165 +/- 9.6 sec); type: functional; conditions: route intraperitoneal
Mus musculus [9] = assay: Antidepressant like activity in Albino Swiss mouse assessed as reduction of immobility time at 10 mg/kg, ip administered 30 mins before test measured during final 4 mins of the 6 mins session by forced swimming test (reference value: 165 +/- 9.6 sec); type: functional; conditions: route intraperitoneal
HEK293 = assay: Selectivity ratio of Ki for 5-HT1A receptor in rat hippocampus to Ki for human 5-HT7 receptor expressed in HEK293 cells; type: cell-based
Mus musculus [10] = assay: Neurotoxicity in Albino Swiss mouse assessed as effect on number of crossings at 10 mg/kg, ip administered 30 mins before test measured for 2 to 6 mins; type: toxicity, organism-based; set-up: dose 10 mg/kg, route intraperitoneal; conditions: in vivo
How it was run: (§2)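 Spontaneous locomotor activity in mice, recorded over 2–6 min (the swim-test observation window) or over a 30-min session. Drug was suspended in 1% aqueous Tween 80 and given ip at 10 ml/kg, 30 min beforehand, with vehicle-injected controls. Tests ran blind during the light phase (09.00–14.00 h), using 7–10 animals per dose, each used once.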

Mus musculus [11] = assay: Antidepressant like activity in Albino Swiss mouse assessed as reduction in immobility time at 10 mg/kg, ip administered 30 mins before test measured during final 4 mins of the 6 mins session by forced swimming test; type: functional; set-up: scale not given: the % may be the effect or the level left; conditions: route intraperitoneal
Mus musculus [12] = assay: Neurotoxicity in Albino Swiss mouse assessed as effect on number of crossings at 10 mg/kg, ip administered 30 mins before test measured for 30 mins; type: toxicity, organism-based; set-up: dose 10 mg/kg, route intraperitoneal; conditions: in vivo, 0.5 h; how it was run: as §2

Sequence of 5-hydroxytryptamine receptor 6 (P50406 whole entry): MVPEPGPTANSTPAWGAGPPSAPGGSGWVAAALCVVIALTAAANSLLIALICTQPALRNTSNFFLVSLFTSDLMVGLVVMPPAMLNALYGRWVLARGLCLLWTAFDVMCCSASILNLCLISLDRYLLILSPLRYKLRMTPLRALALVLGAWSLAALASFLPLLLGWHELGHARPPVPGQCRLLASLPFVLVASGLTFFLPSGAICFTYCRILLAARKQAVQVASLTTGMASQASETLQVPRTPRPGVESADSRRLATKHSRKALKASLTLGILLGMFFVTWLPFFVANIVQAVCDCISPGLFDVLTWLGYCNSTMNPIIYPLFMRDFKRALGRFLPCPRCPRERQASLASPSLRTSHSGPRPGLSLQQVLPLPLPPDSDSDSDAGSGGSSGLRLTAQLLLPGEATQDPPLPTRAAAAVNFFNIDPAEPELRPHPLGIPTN
Sequence of 5-hydroxytryptamine receptor 2A (P14842 whole entry): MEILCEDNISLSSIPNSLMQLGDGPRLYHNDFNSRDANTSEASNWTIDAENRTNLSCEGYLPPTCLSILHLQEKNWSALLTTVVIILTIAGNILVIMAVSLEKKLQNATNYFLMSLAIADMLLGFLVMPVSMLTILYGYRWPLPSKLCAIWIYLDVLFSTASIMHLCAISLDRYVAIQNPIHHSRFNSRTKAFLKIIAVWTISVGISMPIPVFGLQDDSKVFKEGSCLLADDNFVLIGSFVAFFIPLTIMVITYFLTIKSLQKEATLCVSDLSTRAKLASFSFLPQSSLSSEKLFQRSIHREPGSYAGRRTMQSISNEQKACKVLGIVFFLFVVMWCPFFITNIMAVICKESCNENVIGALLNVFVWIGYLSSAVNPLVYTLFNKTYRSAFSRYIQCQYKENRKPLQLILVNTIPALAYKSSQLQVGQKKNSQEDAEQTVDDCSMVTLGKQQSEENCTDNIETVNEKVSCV
T2 sequence (P34969 whole entry): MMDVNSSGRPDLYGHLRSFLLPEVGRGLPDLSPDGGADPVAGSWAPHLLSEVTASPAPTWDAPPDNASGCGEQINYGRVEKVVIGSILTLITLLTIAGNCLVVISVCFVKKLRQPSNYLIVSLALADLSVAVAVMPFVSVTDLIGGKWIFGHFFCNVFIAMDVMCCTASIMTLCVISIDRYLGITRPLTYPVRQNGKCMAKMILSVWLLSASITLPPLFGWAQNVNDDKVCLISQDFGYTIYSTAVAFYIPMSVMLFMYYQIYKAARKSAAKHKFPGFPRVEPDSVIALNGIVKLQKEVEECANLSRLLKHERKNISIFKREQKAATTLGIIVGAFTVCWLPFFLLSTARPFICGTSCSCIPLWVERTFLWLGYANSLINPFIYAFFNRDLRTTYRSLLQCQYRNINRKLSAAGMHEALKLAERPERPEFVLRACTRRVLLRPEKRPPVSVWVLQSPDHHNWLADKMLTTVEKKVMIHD

Ki [1] [nM]	Ki [2] [nM]	Ki [3] [nM]	Ki [6] [µM]	Compound	Ratio Ki (HEK293)	other results
313	1790	33	4.59	CCN(CCCCCN1CCC2CCCCC2C1)S(=O)(=O)c1cccc2cccnc12 (centres undefined)	9.5	Kb [4]: 1300 nM; Ki [5]: 92 nM; Time (Mus musculus [7]): 144.8 s; Time (Mus musculus [8]): 181.2 s; Time (Mus musculus [9]): 158.6 s
25	1320	29	1.92	CCN(CCCN1CCN(c2ccccc2OC)CC1)S(=O)(=O)c1ccc2ncccc2c1	0.9	
233	1520	224	8.25	O=S(=O)(NCCCCN1CCc2ccccc2C1)c1ccc2ncccc2c1	1	
3570		1260		O=S(=O)(NCCCCN1CCC2CCCCC2C1)c1cccc2cccnc12 (centres undefined)	2.8	
		94		O=S(=O)(NCCCCN1CCc2ccccc2C1)c1ccccc1		
325	5090	187	14.5	CCN(CCCCN1CCC2CCCCC2C1)S(=O)(=O)c1cnc2ccccc2c1 (centres undefined)	1.7	
		19		CCN(CCCN1CCN(c2ccccc2OC)CC1)S(=O)(=O)c1ccc(C)cc1		
271	4180	88	1.46	O=S(=O)(NCCCCN1CCc2ccccc2C1)c1cccc2cccnc12	3	
9.3		38		CCN(CCCCN1CCN(c2ccccc2OC)CC1)S(=O)(=O)c1cnc2ccccc2c1	0.2	
986	1080	506	17.4	O=S(=O)(NCCCCN1CCc2sccc2C1)c1cnc2ccccc2c1	1.9	
				CC1CCN(CC[C@H]2CCCN2S(=O)(=O)c2cccc(O)c2)CC1		Activity (Mus musculus [10]): Non-toxic; Activity (Mus musculus [11]): 33%; Time (Mus musculus [7]): 136.1 s; Time (Mus musculus [8]): 139.3 s; Activity (Mus musculus [12]): Non-toxic; Time (Mus musculus [9]): 110.8 s
		3010		NCCCN(CCN1CCc2ccccc2C1)S(=O)(=O)c1ccccc1		
1100	6280	13	1.95	CCN(CCCCN1CCC2CCCCC2C1)S(=O)(=O)c1cccc2cccnc12 (centres undefined)	84.5	Kb [4]: 140 nM; Ki [5]: 155 nM; Activity (Mus musculus [10]): Non-toxic; Activity (Mus musculus [11]): 22%; Time (Mus musculus [7]): 155.2 s; Time (Mus musculus [8]): 182.3 s; Activity (Mus musculus [12]): Non-toxic; Time (Mus musculus [9]): 128.1 s
		78		O=S(=O)(NCCN1CCc2ccccc2C1)c1ccc2ccccc2c1		
		270		O=S(=O)(NCCCN1CCc2ccccc2C1)c1ccccc1		
		335		NCCCN(CCCN1CCc2ccccc2C1)S(=O)(=O)c1ccccc1		
305	590	228	8.63	O=S(=O)(NCCCCN1CCc2ccccc2C1)c1cnc2ccccc2c1	1.3	

Ki [1] [nM]	Ki [2] [nM]	Ki [3] [nM]	Ki [6] [µM]	Compound	Ratio Ki (HEK293)	other results
		267		NCCN(CCCN1CCc2ccccc2C1)S(=O)(=O)c1ccccc1		
3.7		79		COc1ccccc1N1CCN(CCCCNS(=O)(=O)c2cnc3ccccc3c2)CC1	0.05	
4310		1420		O=S(=O)(NCCCN1CCC2CCCCC2C1)c1ccc2ncccc2c1 (centres undefined)	3	
		235		NCCCN(CCCCN1CCc2ccccc2C1)S(=O)(=O)c1ccccc1		
18	825	156	2.84	COc1ccccc1N1CCN(CCCNS(=O)(=O)c2ccc3ncccc3c2)CC1	0.1	
483	2650	334	17.5	O=S(=O)(NCCCCN1CCc2sccc2C1)c1ccc2cccnc2c1	1.4	
		80		O=S(=O)(NCCCN1CCc2ccccc2C1)c1ccc2ccccc2c1		
		360		COc1cccc2c1CCN(CCCNS(=O)(=O)c1cccc3ccccc13)C2		
		773		O=S(=O)(NCCN1CCc2ccccc2C1)c1ccccc1		
		296		O=S(=O)(NCCCCN1CCc2ccccc2C1)c1cccc2ccccc12		
30		37		CCN(CCCCN1CCN(c2ccccc2OC)CC1)S(=O)(=O)c1cccc2cccnc12	0.8	
37	2160	90	1.64	COc1ccccc1N1CCN(CCCNS(=O)(=O)c2cccc3cccnc23)CC1	0.4	
53		55		COc1ccccc1N1CCN(CCCCNS(=O)(=O)c2cccc3cccnc23)CC1	0.9	
1450		995		O=S(=O)(NCCCCN1CCC2CCCCC2C1)c1cnc2ccccc2c1 (centres undefined)	1.5	
		64		O=S(=O)(NCCCCN1CCc2ccccc2C1)c1ccc2ccccc2c1		
21		41		CCN(CCCCN1CCN(c2ccccc2OC)CC1)S(=O)(=O)c1ccc2ncccc2c1	0.5	
40		132		COc1ccccc1N1CCN(CCCCNS(=O)(=O)c2ccc3ncccc3c2)CC1	0.3	

Reference: ChEMBL document CHEMBL1914452, “Arene- and quinoline-sulfonamides as novel 5-HT7 receptor ligands” (Bioorg Med Chem, 2011)
